The labels stand for the following.
B1: tRNA (parent)
chain: GUUCCGUUGGCGUAAUGGUAACGCGUCUCCCUCCUAAGGAGAAGACUGCGGGUUCGAGUCCCGUACGGAACG

Fewer inactive variants are shown than the library holds.

This data set covers variants of B1. Description: yeast fitness relative to wild type (ratio to wild type); higher = fitter; tRNA-Arg(CCU), competitive growth, 37 C, YPD. In short, it runs like this:
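For this measurement, the tRNA-Arg(CCU) gene was varied by chemical synthesis at a 3% per-site mutation rate across 69 sites, and each variant was placed at the native genomic locus in Saccharomyces cerevisiae. The pooled strains went through a 24-hour competition in YPD at 37°C in six parallel replicates, with amplicons from start and end populations read by 100-nucleotide paired-end sequencing. Darwinian fitness relative to wild type followed from the change in each genotype's frequency. Genotypes needed ≥ 100 starting reads, and estimates < 0.5 were set to 0.5.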
With GUUCCGUUGGCGUAAUGGUAACGCGUCUCCCUCCUAAGGAGAAGACCGCGGGCUCGAGUCCCGUACGGAACG, the yeast fitness was 0.795.

With GUUCCGUUGGCGUAAUGGUAACGCGUCUCCCUCCUAAGGAGAAGACUAUGGGUUCGAGUCCUGUACGGUACG, the yeast fitness worked out at 0.553.

Turning to GUUCCGUUGGCGUAAUGGUAACGCGUCUCCCUCCUAAGGAGAAGACUAGGGGUUCGAGUGCCGUACGGAACG, the yeast fitness stood at 0.576.

In the case of GUUCCGUUGGCGUAAUGGUAACGCGUCUCCCUCCUAAGGAGAAGACUAUGGGUUCGAGUCCCCUACGGAACG, the yeast fitness came to 0.633.

Regarding GUUCCGUUGGCGUAAUGGUAACGCGUCUCCCUCCUAAGGAGAAGACAGCAGGUUCGAGUCCCGUACGGAACG, the yeast fitness was determined as 0.831.

Take GUUCCGUUGGCGUAAUGGUAACGCGUCUCCCUCCUAAGGAGAAGACCGCGGGUUCGAGUGCCGUACGGAACG: the yeast fitness was 0.651.

Turning to GUUCCGUUGGCGUAAUGGUAACGCGUCUCCCUCCUAAGGAGAAGACCGCGGGUUCGAGUUCCGUACGGAACG, the yeast fitness was 0.722.

As to GUUCCGUUGGCGUAAUGGUAACGCGUCUCCCUCCUAAGGAGAAGACCGCGGGUUCGAGUCCCGUAAGGAACG, the yeast fitness was 0.775.

As for GUUCCGUUGGCGUAAUGGUAACGCGUCUCCCUCCUAAGGAGAAGACCGCGGGUUCGAGUCCGGUCCGGAACG, the yeast fitness was ≤ 0.5.

Take GUUCCGUUGGCGUAAUGGUAACGCGUCUCCCUCCUAAGGAGAAGACUACGGGUUUGAGUCCCGUACGGAACG: the yeast fitness came out at 0.661.

For GUUCCGUUGGCGUAAUGGUAACGCGUCUCCCUCCUAAGGAGAAGACGGCGGGUACGAAUCCCGUACGGAACG, the yeast fitness is ≤ 0.5.

As for GUUCCGUUGGCGUAAUGGUAACGCGUCUCCCUCCUAAGGAGAAGACUACGGGUUUGAGUCCCGUACGGAGCG, the yeast fitness is ≤ 0.5.

With GUUCCGUUGGCGUAAUGGUAACGCGUCUCCCUCCUAAGGAGAAGACUACGGGUUCGAGUCCCGUACGGUACG, the yeast fitness came to 0.961.

For the variant GUUCCGUUGGCGUAAUGGUAACGCGUCUCCCUCCUAAGGAGAAGACAACGGGUUCGAGUCCCGUACGGAUCG, the yeast fitness is 0.748.

On to GUUCCGUUGGCGUAAUGGUAACGCGUCUCCCUCCUAAGGAGAAGACUACGGGUUCGCGUCCCGUACGGAACG, for which the yeast fitness was 0.643.

As to GUUCCGUUGGCGUAAUGGUAACGCGUCUCCCUCCUAAGGAGAAGACUACGGGUUCGAGUCCCGUUCGGAACG, the yeast fitness was 1.02.

For the variant GUUCCGUUGGCGUAAUGGUAACGCGUCUCCCUCCUAAGGAGAAGACGGCGGGUUCGAGUCCCGUACGCAACG, the yeast fitness is 0.563.

As to GUUCCGUUGGCGUAAUGGUAACGCGUCUCCCUCCUAAGGAGAAGACAGCGAGUUCGAGUCCCGUACGGGACG, the yeast fitness is ≤ 0.5.

For the variant GUUCCGUUGGCGUAAUGGUAACGCGUCUCCCUCCUAAGGAGAAGACGGAGGGUUCGAGUCCCGUACGGUACG, the yeast fitness was 0.573.

As for GUUCCGUUGGCGUAAUGGUAACGCGUCUCCCUCCUAAGGAGAAGACCACGGGUUCGAGUCCCGUACGGAACG, the yeast fitness came to 0.96.

On to GUUCCGUUGGCGUAAUGGUAACGCGUCUCCCUCCUAAGGAGAAGACCGCGGGUUCGAGUCCCGUACGGAGCG, for which the yeast fitness was determined as 1.03.

Regarding GUUCCGUUGGCGUAAUGGUAACGCGUCUCCCUCCUAAGGAGAAGACCGCGGGUUCGCGUCCCGUACGGAACG, the yeast fitness came out at 0.524.

For the variant GUUCCGUUGGCGUAAUGGUAACGCGUCUCCCUCCUAAGGAGAAGACCGCGGGUUCGAGCCCCGUACGGAACG, the yeast fitness is 0.926.

For the variant GUUCCGUUGGCGUAAUGGUAACGCGUCUCCCUCCUAAGGAGAAGACCGCGGGUUCGAGUCGCGUCCGGAACG, the yeast fitness is ≤ 0.5.

As for GUUCCGUUGGCGUAAUGGUAACGCGUCUCCCUCCUAAGGAGAAGACCGCGGGUUCGACUCCCGUACGGAACG, the yeast fitness was found to be 0.971.

GUUCCGUUGGCGUAAUGGUAACGCGUCUCCCUCCUAAGGAGAAGACCGCGGGUUCGAGUCCCGUGCGGAACG: the yeast fitness is 0.92.

On to GUUCCGUUGGCGUAAUGGUAACGCGUCUCCCUCCUAAGGAGAAGACCGCGGAUUCGAGUCCCGUACGGAACG, for which the yeast fitness is 0.724.

Take GUUCCGUUGGCGUAAUGGUAACGCGUCUCCCUCCUAAGGAGAAGACCGUGGGUUCGAGUCCCGUACGCAACG: the yeast fitness was determined as 0.582.

Turning to GUUCCGUUGGCGUAAUGGUAACGCGUCUCCCUCCUAAGGAGAAGACUACGGGUUCGAGUGCCGUUCGGAACG, the yeast fitness was ≤ 0.5.

Turning to GUUCCGUUGGCGUAAUGGUAACGCGUCUCCCUCCUAAGGAGAAGACUAAGGGUUCGAGUCCCGUACUGAACG, the yeast fitness was determined as 0.572.

Turning to GUUCCGUUGGCGUAAUGGUAACGCGUCUCCCUCCUAAGGAGAAGACCGCGGGUUCGAGUCCCGUCGGGAACG, the yeast fitness was ≤ 0.5.

Consider GUUCCGUUGGCGUAAUGGUAACGCGUCUCCCUCCUAAGGAGAAGACUACGGGUUCGAGUCGUGUACGGAACG, for which the yeast fitness is ≤ 0.5.

Regarding GUUCCGUUGGCGUAAUGGUAACGCGUCUCCCUCCUAAGGAGAAGACAGCGGGUUCGAGUCCCGUACGCAACG, the yeast fitness worked out at 0.606.

In the case of GUUCCGUUGGCGUAAUGGUAACGCGUCUCCCUCCUAAGGAGAAGACCGCAGGUUCGAGUCCCGUACGCAACG, the yeast fitness worked out at 0.539.

Regarding GUUCCGUUGGCGUAAUGGUAACGCGUCUCCCUCCUAAGGAGAAGACAGCGGGCUCGAGUCCCGUACGGAACG, the yeast fitness was found to be 0.7.

Turning to GUUCCGUUGGCGUAAUGGUAACGCGUCUCCCUCCUAAGGAGAAGACCGCGGGUUCGAGUGCCGUACGGCACG, the yeast fitness was ≤ 0.5.

As for GUUCCGUUGGCGUAAUGGUAACGCGUCUCCCUCCUAAGGAGAAGACCGCGGGUUCGAUUCCCGUUCGGAACG, the yeast fitness came out at 0.511.

GUUCCGUUGGCGUAAUGGUAACGCGUCUCCCUCCUAAGGAGAAGACUAGGGGUUCGAGUCCCGUACGGAACG: the yeast fitness is 1.05.

For the origin of these results see the RNAGym collection of RNA variant scans (doi:10.1126/science.aae0568).
